V1aR counter: activates human V1a receptor in oxytocin agonist counter-screen; P37288; CHO-V1R cells, Fluo-8 calcium fluorescence, agonist mode; 0% DMSO, 100% 3 nM vasopressin; activation, % at 3 µM; 320,000 tested, 0.25% active; AID 2797;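 active = activation above the mean activation of all tested compounds plus 3 SD, per screening run, cut at about 20% in these data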;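 note: signal is peak over basal fluorescence ratio across a 100 second FLIPR read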
Target sequence (P37288 whole entry, looked up): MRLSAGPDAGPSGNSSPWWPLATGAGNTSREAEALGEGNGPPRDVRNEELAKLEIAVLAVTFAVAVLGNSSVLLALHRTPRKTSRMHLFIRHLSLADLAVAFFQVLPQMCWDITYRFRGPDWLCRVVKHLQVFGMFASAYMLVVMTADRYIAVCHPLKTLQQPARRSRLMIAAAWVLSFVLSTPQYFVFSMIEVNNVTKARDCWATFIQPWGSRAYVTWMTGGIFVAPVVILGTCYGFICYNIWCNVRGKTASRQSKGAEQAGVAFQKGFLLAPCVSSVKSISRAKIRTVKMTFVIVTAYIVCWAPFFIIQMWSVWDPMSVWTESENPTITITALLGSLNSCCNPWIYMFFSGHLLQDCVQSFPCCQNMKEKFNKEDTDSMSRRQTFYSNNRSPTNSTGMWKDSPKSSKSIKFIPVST
CHO parental Ca: counter-screen: ATP calcium response change in parental CHO cells; parental CHO-K1, ATP-induced calcium, Fluo-8 fluorescence; inhibition, % at 5.6 µM; 330,000 tested, 0.63% active; AID 463079;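 active = inhibition above that plate's mean sample inhibition plus 3 SD, cut at about 26% in these data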
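Material: parental CHO cells / Compound: single nominal dose of 5.6 µM per compound / Signal: Fluo-8 fluorescence / Replicates: singlicate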
OXTR agonist: agonists of human oxytocin receptor; CHO-OTR cells, Fluo-8 calcium fluorescence; normalized: DMSO 0%, oxytocin 100%; 320,000 tested, 0.32% active; P30559; activation, % at 3 µM;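 active = activation above the mean of all tested compounds plus 3 SD, cutoff set per screening run, cut at about 20% in these data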;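 note: peak over basal fluorescence ratio from a 100 s FLIPR kinetic read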
OX1R antag-1: blocks the human orexin 1 receptor; O43613; CHO/OX1R cells, Fluo-8 calcium fluorescence, orexin A; inhibition, % at 5 µM; 330,000 tested, 0.43% active;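 active = inhibition above its plate's threshold, mean inhibition of all tested compounds on the plate plus 3 SD, cut at about 37% in these data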
OXTR potentiate: human OXTR potentiation; CHO-OTR cells, Fluo-8 calcium fluorescence, potentiator mode; 0% = oxytocin EC15, 100% = EC100; activation, % at 3 µM; 320,000 tested, 0.061% active;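 active = activation above that plate's cutoff, the mean activation of tested compounds plus 3 SD, cut at about 6.6% in these data, passing the limit was not always enough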
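System: human OTR in CHO cells; Also added: sub-maximal oxytocin, roughly EC15; Timing: compound 6 min at room temperature before oxytocin, 100 s read; Technique: Fluo-8 intracellular calcium fluorescence, ex 470-495, em 515-575 nm; Controls: oxytocin EC15 low and EC100 high; Replication: singlicate.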
OX1R antag-2: blocks the human orexin 1 receptor | inhibition, % at 6.6 µM | AID 485270 | 330,000 tested, 1.8% active | OX1R-expressing cells, FRET antagonist read-out | O43613; in the data active = inhibition mostly above about 38%, no sharp cut-off; inactive = mostly below about 40%
Large screens that a line does not name were inactive. This is a sample that favours compounds with a hit; in the whole collection about 2.7% have one here.

COc1ccc(S(=O)(=O)Nc2ccccc2C(F)(F)F)cc1	none
CN1C(=O)c2ccc(C(=O)Nc3nccs3)cc2C1=O	OX1R antag-2 72.5
O=C(NCC1CCCO1)c1cccc(S(=O)(=O)N(Cc2ccccc2)c2ccccc2)c1 (centres undefined)	none
CCOc1ccc(C(=O)NCC(=O)OCC(=O)Nc2ccc(C)c(S(=O)(=O)N(C)C)c2)cc1	none
COc1cc(/C=C2\SC(=S)N(NS(=O)(=O)c3ccc(C)cc3)C2=O)ccc1O	V1aR counter 39.3, OXTR agonist 24.1
Cc1ccc(NC(=O)CC2SC3=NCCN3C2=O)cc1 (centres undefined)	CHO parental Ca 33
NC(=O)C1CCN(C(=O)C2CCC(=O)N(C3CCCCCC3)C2)CC1 (centres undefined)	none
Cc1cccc(C(=O)N2CCCC(N3CCN(c4ccccc4)CC3)C2)n1 (centres undefined)	none
COc1ccccc1Nc1ncccc1[N+](=O)[O-]	none
CCN(CC)CCN1C(=O)C(=O)/C(=C(/O)c2ccc(S(=O)(=O)N3CCOCC3)cc2)C1c1ccc(C)cc1 (centres undefined)	none
O=C(NCc1ccco1)c1ccc2c(c1)C(=O)c1ccccc1-2	OX1R antag-2 37
CCCOc1ccc(N2C(=O)CC(NCC(=O)OCC)C2=O)cc1 (centres undefined)	none
Cc1ccc(C(=O)NC(=S)NNC(=O)c2ccc([N+](=O)[O-])cc2)cc1	none
COc1ccc(-c2cn3cccc(C)c3n2)cc1Br	OX1R antag-2 73.9
Cc1ccc(S(=O)(=O)Nc2ccc(C(=O)Nc3ccncc3)cc2)cc1	none
CC(NC(=O)c1ccc(NC(=O)CC2SC(N3CCCC3)=NC2=O)cc1)c1ccc(F)cc1 (centres undefined)	none
CC(=O)c1ccc(OCc2cc(C(=O)NCCn3nc(C)cc3C)no2)cc1	none
CC1(c2ccc3c(c2)OCCO3)NC(=O)N(CC(=O)Nc2ccccc2SCC#N)C1=O (centres undefined)	none
CCOC(=O)CNC(=O)N1CCCC(N(C)CCc2ccccc2)C1 (centres undefined)	none
O=C(COC(=O)CSc1ccccc1)NNC(=O)c1ccc([N+](=O)[O-])cc1	none
Cc1ccc(SCC(=O)N(Cc2nc(-c3ccccc3)no2)C(C)C)cc1	CHO parental Ca 45.8
COc1cc2cccc(OC)c(=O)c2c(O)c1OC	OX1R antag-2 66
O=C(O)c1ccc(-n2c(/C=C/c3cccc([N+](=O)[O-])c3)nc3ccccc3c2=O)cc1	none
Cc1ccc(NS(=O)(=O)c2ccc(C(=O)NC3CCN(Cc4ccccc4)CC3)cc2)cc1	V1aR counter 20.8, OXTR agonist 21.5
CNC[C@@H]1Oc2ccc(NS(=O)(=O)c3ccc(Cl)cc3)cc2C(=O)N([C@H](C)CO)C[C@@H]1C	none
O=C(N/N=C/c1ccc(OCc2ccccc2)cc1)c1cccs1	OX1R antag-2 60
CC(C)(C)C(=O)NC(=S)NNC(=O)c1sc2ccccc2c1Cl	V1aR counter 112, CHO parental Ca 40, OXTR agonist 99, OX1R antag-1 69
COc1ccc(NC(=O)C2CCN(S(=O)(=O)c3ccc4c(c3)NC(=O)C(C)S4)CC2)cc1 (centres undefined)	none
CC(C)(C)NS(=O)(=O)c1ccc(CCC(=O)Nc2cc(Cl)ccc2Oc2ccccc2)cc1	CHO parental Ca 43, OX1R antag-1 65, OX1R antag-2 81
CN(C(=O)c1ccc(NC(=O)C2CCCN(C(=O)OC(C)(C)C)C2)cc1)C1CCCC1 (centres undefined)	none
COC(=O)CSc1nc(-c2ccccc2)nc2ccccc12	OX1R antag-2 74
O=C(NNC(=O)c1cc2ccccc2oc1=O)c1ccccc1[N+](=O)[O-]	OX1R antag-2 77
COc1cc(/C=C/C(=O)OCC(=O)Nc2ccccc2Sc2ccc(Cl)cc2)ccc1O	CHO parental Ca 62
Cc1ccc2nc(SCC(=O)NC3CCCc4ccccc43)[nH]c2c1 (centres undefined)	OX1R antag-2 73
O=C(CCc1ccccc1)Nc1cccc(NC(=O)CCc2ccccc2)c1	OX1R antag-2 48
Cc1ccc(C)c(Nc2ncnc(N)c2[N+](=O)[O-])c1	none
COc1ccc(CCNC(=O)c2cc(-c3ccncc3)nc3ccc(S(=O)(=O)N4CCOCC4)cc23)cc1OC	none
Cc1ccc(NC(=O)CCSc2nnnn2-c2ccc3c(c2)OCO3)cc1C	OX1R antag-2 71
CCCNc1[nH]c(=O)n(C)c(=O)c1N=O	OX1R antag-2 69.1
COc1ccc([C@@H]2CC=C(C(=O)O)[C@H](c3ccc(C)cc3)N2S(=O)(=O)c2ccccc2C)cc1	OX1R antag-2 50
Cc1cc2c(N=O)c(NO)ccc2[nH]1	OX1R antag-2 62
COc1ccc(N(C)C(=O)CCS(=O)(=O)c2cccc3nonc23)c(OC)c1	OX1R antag-2 60.9
C[N+]1(CC(=O)NNc2c3ccccc3nc3ccccc23)CCOCC1	OX1R antag-2 44
Cc1cc(C)cc(Nc2ccc(C(=O)O)cc2[N+](=O)[O-])c1	none
Cn1ccc(NC(=O)c2ccc([N+](=O)[O-])cc2)n1	OX1R antag-2 29
Cc1ccc(NC2=CC(=O)C(=O)c3ccccc32)cc1	OX1R antag-2 52
CC(C)(C)C1COc2ccccc2N1C(=O)c1cccc(Cl)c1 (centres undefined)	none
CCC(C)(C)c1ccc(OCCCC[n+]2ccc(C)cc2)c(C(C)(C)CC)c1	none
Nc1ncnc(Nc2ccccn2)c1[N+](=O)[O-]	OX1R antag-2 64.2
Cc1cccc(-c2noc(CCCC(=O)NC3CCCC3)n2)c1	none
Cn1cc(C(=O)Nc2ccc(F)c(Cl)c2)cn1	none
CC(C)(C)c1ccc(S(=O)(=O)NCC2CCCO2)cc1 (centres undefined)	none
CNc1nc(-c2ccc3c(c2)CCN3C(=O)CC(C)(C)C)c(C)s1	none
Cc1ccc(CN2CCCN(Cc3ccc(F)cc3Cl)S2(=O)=O)cc1	CHO parental Ca 46.9
CCn1c(O)c(N=NC(=O)c2ccc(CSc3nncn3C)cc2)c2ccccc21	OX1R antag-2 70
CCC(=O)c1ccc(OCc2ccccc2)c(OC)c1	none
COC(=O)c1ccccc1OC(=O)c1cc2ccccc2oc1=O	OX1R antag-2 31.4
N#Cc1c(-c2ccc([N+](=O)[O-])cc2)nc2n(c1=O)CCS2	OX1R antag-2 65
Cc1cc(NC(=O)c2cccc(S(=O)(=O)N3c4ccccc4CC3C)c2)no1 (centres undefined)	none
NC(=O)CN1CCN(CCN2C(=O)c3cccc4cccc(c34)C2=O)CC1	OX1R antag-2 42
